Data as given in ChEMBL document CHEMBL1148367, “Novel azapeptide inhibitors of hepatitis C virus serine protease” (J Med Chem, 2004).
*1 amine or outer side, *2 acyl side, *3 side chain or, on linkers, in order; H or OH if unused. Where a SMILES comes first, the peptide text is derived from it. [ ]: non-standard residue; d: D form. The star is where a group is joined. NH(1S-phenylpropyl) = CC[C@H](N*)c1ccccc1; NH(1R-phenylethyl) = C[C@@H](N*)c1ccccc1; NH(1S-phenylethyl) = C[C@H](N*)c1ccccc1; X8 = O=C(N(CC(F)(F)F)N[*:1])[*:2]; Hyp = O=C(O)[C@@H]1C[C@@H](O)CN1; NHPiperonyl = c1cc2c(cc1CN*)OCO2; X12 = CCCN(N*)C(=O)NN(C)c1ccccc1; X5 = CC(C)CCN(N[*:1])C(=O)[*:2]; azaNva = CCCN(N[*:1])C(=O)[*:2]; AzaAla = CN(N[*:1])C(=O)[*:2]; X10 = CCCN(N*)C(=O)CCc1ccccc1; X3 = C[C@H](N*)c1cccc2ccccc12; X9 = CCCCCN(N[*:1])C(=O)[*:2]; NMe(benzyl) = CN(Cc1ccccc1)*; X6 = CCCN(N*)C(=S)NCc1ccccc1; X7 = CCCN(N*)C(=O)OCc1ccccc1; X1 = c1ccc2c(c1)CC[C@@H]2N*; X4 = C[C@H](N*)c1ccc(Br)cc1; X14 = C[C@H](N*)c1nnn[nH]1; X11 = C[C@H](N*)C1CCCCC1; X13 = c1ccc2c(c1)CCN2*; NHBn = c1ccc(CN*)cc1; X2 = CCCN(N*)C(N)=O; Bn = c1ccc(C*)cc1

Experiments:
NS3 [1] = target: T1, NS3 (Hepatitis C virus, UniProt A3EZJ3); assay: Inhibitory concentration against Hepatitis C virus serine protease; design: species or system Hepacivirus hominis
T1 sequence (A3EZJ3 whole entry): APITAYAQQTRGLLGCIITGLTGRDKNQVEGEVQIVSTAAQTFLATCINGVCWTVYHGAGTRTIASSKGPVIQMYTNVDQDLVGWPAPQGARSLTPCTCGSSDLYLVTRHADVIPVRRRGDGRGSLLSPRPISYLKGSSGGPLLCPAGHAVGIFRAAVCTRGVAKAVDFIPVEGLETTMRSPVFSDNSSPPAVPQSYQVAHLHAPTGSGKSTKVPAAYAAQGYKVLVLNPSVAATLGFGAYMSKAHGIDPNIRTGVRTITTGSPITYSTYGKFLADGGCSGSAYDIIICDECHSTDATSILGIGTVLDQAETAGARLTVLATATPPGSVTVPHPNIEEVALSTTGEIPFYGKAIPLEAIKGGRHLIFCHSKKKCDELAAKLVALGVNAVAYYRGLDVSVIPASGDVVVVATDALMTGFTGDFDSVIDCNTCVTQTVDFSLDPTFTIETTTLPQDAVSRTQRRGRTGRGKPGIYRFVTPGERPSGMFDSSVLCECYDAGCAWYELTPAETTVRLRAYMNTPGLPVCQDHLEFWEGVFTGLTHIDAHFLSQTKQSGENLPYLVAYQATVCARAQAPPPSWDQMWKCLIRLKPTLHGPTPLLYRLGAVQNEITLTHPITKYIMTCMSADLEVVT

NS3 [2] = target: T1, NS3; assay: Inhibitory concentration against Hepatitis C virus NS3 serine protease; design: species or system Hepacivirus hominis
Method in brief: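 HCV NS3 serine protease IC50 from the group's in-house protease assay, run as previously described. Each reported value is the mean of at least four determinations.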

Compound | IC50 (NS3 [1]) [nM] | IC50 (NS3 [2]) [nM]
CCCN(NC(=O)[C@@H]1C[C@@H](OCc2ccccc2)CN1C(=O)[C@@H](NC(=O)[C@@H](NC(=O)[C@@H](CCC(=O)O)NC(=O)[C@H](CC(=O)O)NC(C)=O)[C@@H](C)CC)C(C)C)C(=O)N[C@@H](C)C1CCCCC1 (Ac-D[dE]IV[Hyp](Bn)[azaNva]-X11) | 420 | –
CCCN(NC(=O)[C@@H]1C[C@@H](OCc2ccccc2)CN1C(=O)[C@@H](NC(=O)[C@@H](NC(=O)[C@@H](CCC(=O)O)NC(=O)[C@H](CC(=O)O)NC(C)=O)[C@@H](C)CC)C(C)C)C(=O)OCc1ccccc1 (Ac-D[dE]IV[Hyp](Bn)-X7) | 800 | –
CCCN(NC(=O)[C@@H]1C[C@@H](OCc2ccccc2)CN1C(=O)[C@@H](NC(=O)[C@@H](NC(=O)[C@@H](CCC(=O)O)NC(=O)[C@H](CC(=O)O)NC(C)=O)[C@@H](C)CC)C(C)C)C(=O)N[C@H](C)c1ccccc1 (Ac-D[dE]IV[Hyp](Bn)[azaNva]-{NH(1R-phenylethyl)}) | 4300 | –
CCCN(NC(=O)[C@@H]1C[C@@H](OCc2ccccc2)CN1C(=O)[C@@H](NC(=O)[C@@H](NC(=O)[C@@H](CCC(=O)O)NC(=O)[C@H](CC(=O)O)NC(C)=O)[C@@H](C)CC)C(C)C)C(=O)N[C@@H](CC)c1ccccc1 (Ac-D[dE]IV[Hyp](Bn)[azaNva]-{NH(1S-phenylpropyl)}) | 440 | –
CC[C@H](C)[C@H](NC(=O)[C@@H](CCC(=O)O)NC(=O)[C@H](CC(=O)O)NC(C)=O)C(=O)N[C@H](C(=O)N1C[C@H](OCc2ccccc2)C[C@H]1C(=O)NN(CC)C(=O)N[C@@H](C)c1ccccc1)C(C)C | 85 | –
CCC[C@H](NC(=O)[C@@H]1C[C@@H](OCc2ccccc2)CN1C(=O)[C@@H](NC(=O)[C@@H](NC(=O)[C@@H](CCC(=O)O)NC(=O)[C@H](CC(=O)O)NC(C)=O)[C@@H](C)CC)C(C)C)C(N)=O | 26000 | –
CCCN(NC(=O)[C@@H]1C[C@@H](OCc2ccccc2)CN1C(=O)[C@@H](NC(=O)[C@@H](NC(=O)[C@@H](CCC(=O)O)NC(=O)[C@H](CC(=O)O)NC(C)=O)[C@@H](C)CC)C(C)C)C(=O)CCc1ccccc1 (Ac-D[dE]IV[Hyp](Bn)-X10) | 710 | –
CCCN(NC(=O)[C@@H]1C[C@@H](OCc2ccccc2)CN1C(=O)[C@@H](NC(=O)[C@@H](NC(=O)[C@@H](CCC(=O)O)NC(=O)[C@H](CC(=O)O)NC(C)=O)[C@@H](C)CC)C(C)C)C(=O)NN(C)c1ccccc1 (Ac-D[dE]IV[Hyp](Bn)-X12) | 480 | –
CCC[C@@H](NC(=O)[C@@H]1C[C@@H](OCc2ccccc2)CN1C(=O)[C@@H](NC(=O)[C@@H](NC(=O)[C@@H](CCC(=O)O)NC(=O)[C@H](CC(=O)O)NC(C)=O)[C@@H](C)CC)C(C)C)C(=O)O | 34000 | –
CCC(CC)N(NC(=O)[C@@H]1C[C@@H](OCc2ccccc2)CN1C(=O)[C@@H](NC(=O)[C@@H](NC(=O)[C@@H](CCC(=O)O)NC(=O)[C@H](CC(=O)O)NC(C)=O)[C@@H](C)CC)C(C)C)C(=O)N[C@@H](C)c1ccccc1 | 4100 | –
CCCN(NC(=O)[C@@H]1C[C@@H](OCc2ccccc2)CN1C(=O)[C@@H](NC(=O)[C@@H](NC(=O)[C@@H](CCC(=O)O)NC(=O)[C@H](CC(=O)O)NC(C)=O)[C@@H](C)CC)C(C)C)C(=O)N[C@H]1CCc2ccccc21 (Ac-D[dE]IV[Hyp](Bn)[azaNva]-X1) | 100 | –
CC[C@H](C)[C@H](NC(=O)[C@@H](CCC(=O)O)NC(=O)[C@H](CC(=O)O)NC(C)=O)C(=O)N[C@H](C(=O)N1C[C@H](OCc2ccccc2)C[C@H]1C(=O)NN(C)C(=O)N[C@@H](C)c1ccccc1)C(C)C (Ac-D[dE]IV[Hyp](Bn)[AzaAla]-{NH(1S-phenylethyl)}) | 430 | –
CCCN(NC(=O)[C@@H]1C[C@@H](OCc2ccccc2)CN1C(=O)[C@@H](NC(=O)[C@@H](NC(=O)[C@@H](CCC(=O)O)NC(=O)[C@H](CC(=O)O)NC(C)=O)[C@@H](C)CC)C(C)C)C(=O)NCc1ccc2c(c1)OCO2 (Ac-D[dE]IV[Hyp](Bn)[azaNva]-NHPiperonyl) | 500 | –
CCCN(NC(=O)[C@@H]1C[C@@H](OCc2ccccc2)CN1C(=O)[C@@H](NC(=O)[C@@H](NC(=O)[C@@H](CCC(=O)O)NC(=O)[C@H](CC(=O)O)NC(C)=O)[C@@H](C)CC)C(C)C)C(=S)NCc1ccccc1 (Ac-D[dE]IV[Hyp](Bn)-X6) | 4200 | –
CCCN(NC(=O)[C@@H]1C[C@@H](OCc2ccccc2)CN1C(=O)[C@@H](NC(=O)[C@@H](NC(=O)[C@@H](CCC(=O)O)NC(=O)[C@H](CC(=O)O)NC(C)=O)[C@@H](C)CC)C(C)C)C(N)=O (Ac-D[dE]IV[Hyp](Bn)-X2) | 17500 | –
CCCN(NC(=O)[C@@H]1C[C@@H](OCc2ccccc2)CN1C(=O)[C@@H](NC(=O)[C@@H](NC(=O)[C@@H](CCC(=O)O)NC(=O)[C@H](CC(=O)O)NC(C)=O)[C@@H](C)CC)C(C)C)C(=O)N(C)Cc1ccccc1 (Ac-D[dE]IV[Hyp](Bn)[azaNva]-{NMe(benzyl)}) | 8400 | –
CC[C@H](C)[C@H](NC(=O)[C@@H](CCC(=O)O)NC(=O)[C@H](CC(=O)O)NC(C)=O)C(=O)N[C@H](C(=O)N1C[C@H](OCc2ccccc2)C[C@H]1C(=O)NN(CC(F)(F)F)C(=O)N[C@@H](C)c1ccccc1)C(C)C (Ac-D[dE]IV[Hyp](Bn)[X8]-{NH(1S-phenylethyl)}) | 340 | –
CC[C@H](C)[C@H](NC(=O)[C@@H](CCC(=O)O)NC(=O)[C@H](CC(=O)O)NC(C)=O)C(=O)N[C@H](C(=O)N1C[C@H](OCc2ccccc2)C[C@H]1C(=O)NN(CCC(C)C)C(=O)N[C@@H](C)c1ccccc1)C(C)C (Ac-D[dE]IV[Hyp](Bn)[X5]-{NH(1S-phenylethyl)}) | 5700 | –
CCCN(NC(=O)[C@@H]1C[C@@H](OCc2ccccc2)CN1C(=O)[C@@H](NC(=O)[C@@H](NC(=O)[C@@H](CCC(=O)O)NC(=O)[C@H](CC(=O)O)NC(C)=O)[C@@H](C)CC)C(C)C)C(=O)N[C@@H](C)c1nnn[nH]1 (Ac-D[dE]IV[Hyp](Bn)[azaNva]-X14) | 860 | –
CCCN(NC(=O)[C@@H]1C[C@@H](OCc2ccccc2)CN1C(=O)[C@@H](NC(=O)[C@@H](NC(=O)[C@@H](CCC(=O)O)NC(=O)[C@H](CC(=O)O)NC(C)=O)[C@@H](C)CC)C(C)C)C(=O)NCc1ccccc1 (Ac-D[dE]IV[Hyp](Bn)[azaNva]-NHBn) | 590 | –
CCCN(NC(=O)[C@@H]1C[C@@H](OCc2ccccc2)CN1C(=O)[C@@H](NC(=O)[C@@H](NC(=O)[C@@H](CCC(=O)O)NC(=O)[C@H](CC(=O)O)NC(C)=O)[C@@H](C)CC)C(C)C)C(=O)N1CCc2ccccc21 (Ac-D[dE]IV[Hyp](Bn)[azaNva]-X13) | 4400 | –
CCC[C@H](NC(=O)[C@@H]1C[C@@H](OCc2ccccc2)CN1C(=O)[C@@H](NC(=O)[C@@H](NC(=O)[C@@H](CCC(=O)O)NC(=O)[C@H](CC(=O)O)NC(C)=O)[C@@H](C)CC)C(C)C)C(=O)O | 600 | –
CCCN(NC(=O)[C@@H]1C[C@@H](OCc2ccccc2)CN1C(=O)[C@@H](NC(=O)[C@@H](NC(=O)[C@@H](CCC(=O)O)NC(=O)[C@H](CC(=O)O)NC(C)=O)[C@@H](C)CC)C(C)C)C(=O)N[C@@H](C)c1cccc2ccccc12 (Ac-D[dE]IV[Hyp](Bn)[azaNva]-X3) | 490 | –
CCCN(NC(=O)[C@@H]1C[C@@H](OCc2ccccc2)CN1C(=O)[C@@H](NC(=O)[C@@H](NC(=O)[C@@H](CCC(=O)O)NC(=O)[C@H](CC(=O)O)NC(C)=O)[C@@H](C)CC)C(C)C)C(=O)N[C@@H](C)c1ccc(Br)cc1 (Ac-D[dE]IV[Hyp](Bn)[azaNva]-X4) | 72 | –
CCCCCN(NC(=O)[C@@H]1C[C@@H](OCc2ccccc2)CN1C(=O)[C@@H](NC(=O)[C@@H](NC(=O)[C@@H](CCC(=O)O)NC(=O)[C@H](CC(=O)O)NC(C)=O)[C@@H](C)CC)C(C)C)C(=O)N[C@@H](C)c1ccccc1 (Ac-D[dE]IV[Hyp](Bn)[X9]-{NH(1S-phenylethyl)}) | 490 | –
CCCCN(NC(=O)[C@@H]1C[C@@H](OCc2ccccc2)CN1C(=O)[C@@H](NC(=O)[C@@H](NC(=O)[C@@H](CCC(=O)O)NC(=O)[C@H](CC(=O)O)NC(C)=O)[C@@H](C)CC)C(C)C)C(=O)N[C@@H](C)c1ccccc1 | 99 | –
Ac-DDIVPC-OH | – | 43000
CC[C@H](C)[C@H](NC(=O)[C@@H](CCC(=O)O)NC(=O)[C@H](CC(=O)O)NC(C)=O)C(=O)N[C@H](C(=O)N1C[C@H](OCc2ccccc2)C[C@H]1C(=O)NN(CC(C)C)C(=O)N[C@@H](C)c1ccccc1)C(C)C | 2400 | –
